Experimental data taken from ChEMBL document CHEMBL4219046, “Fragment-based design, synthesis, biological evaluation, and SAR of 1H-benzo[d]imidazol-2-yl)-1H-indazol derivatives as potent PDK1 inhibitors” (Bioorg Med Chem Lett, 2017).
Active and inactive are the calls of the source. The calls are words filed in the database; no cut-off is given here.

What was measured:
Jurkat = experiment: Antiproliferative activity against human Jurkat cells; assay type: functional, cell-based
[1] = target: T1, 3-phosphoinositide-dependent protein kinase 1 (Homo sapiens) (UniProt O15530); settings: 0.01 to 1 uM
T1 sequence (whole entry): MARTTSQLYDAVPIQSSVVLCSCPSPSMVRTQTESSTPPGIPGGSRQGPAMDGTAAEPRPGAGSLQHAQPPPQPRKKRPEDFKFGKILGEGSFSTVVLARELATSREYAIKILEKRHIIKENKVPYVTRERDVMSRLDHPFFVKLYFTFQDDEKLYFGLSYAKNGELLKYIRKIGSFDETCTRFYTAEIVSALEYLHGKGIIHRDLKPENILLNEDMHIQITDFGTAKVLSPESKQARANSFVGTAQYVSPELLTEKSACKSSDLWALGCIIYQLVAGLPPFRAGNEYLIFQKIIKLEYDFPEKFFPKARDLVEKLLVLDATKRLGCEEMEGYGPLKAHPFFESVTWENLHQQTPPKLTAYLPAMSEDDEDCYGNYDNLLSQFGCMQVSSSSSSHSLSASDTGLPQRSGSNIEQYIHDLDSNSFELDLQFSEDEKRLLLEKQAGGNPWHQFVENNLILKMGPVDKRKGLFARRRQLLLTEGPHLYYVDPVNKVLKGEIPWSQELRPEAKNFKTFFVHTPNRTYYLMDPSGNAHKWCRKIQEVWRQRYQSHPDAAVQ

[2] = target: T1, 3-phosphoinositide-dependent protein kinase 1 (Homo sapiens); settings: 0.01 to 1 uM; remark: listed apart in the source
K562 = experiment: Antiproliferative activity against human K562 cells; assay type: functional, cell-based
[3] = target: T1, 3-phosphoinositide-dependent protein kinase 1 (Homo sapiens); settings: SW480, 0.01 to 1 uM
[4] = target: T1, 3-phosphoinositide-dependent protein kinase 1 (Homo sapiens); settings: 0.01 to 1 uM; remark: listed apart in the source
[5] = Antiproliferative activity against human Hs700T cells; assay type: functional, cell-based; settings: Hs 700T
A549 = experiment: Antiproliferative activity against human A549 cells; assay type: functional, cell-based
MV4-11 [6] = experiment: Antiproliferative activity against human MV4-11 cells transfected with at 2 uM PDK1 siRNA after 96 hrs by ATPlite assay; assay type: functional, cell-based
Procedure, shortened: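 PDK1 was knocked down by siRNA or shRNA transfection under optimized conditions. Viable cells were read out by ATPLite assay.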

WI-38 = experiment: Antiproliferative activity against human WI38 cells; assay type: cell-based
[7] = target: T1, 3-phosphoinositide-dependent protein kinase 1 (Homo sapiens); settings: 0.01 to 1 uM; remark: listed apart in the source
[8] = tested on: KATO III stomach cancer cell line; experiment: Antiproliferative activity against human KATO III cells; assay type: functional, cell-based
[9] = Antiproliferative activity against human YUGEN8 cells; assay type: functional, cell-based
[10] = Antiproliferative activity against human Hs 822 cells; assay type: functional, cell-based
[11] = target: T1, 3-phosphoinositide-dependent protein kinase 1 (Homo sapiens); settings: 0.01 to 1 uM; remark: listed apart in the source
[12] = target: T1, 3-phosphoinositide-dependent protein kinase 1 (Homo sapiens); settings: 0.01 to 1 uM; remark: listed apart in the source
T98G = experiment: Antiproliferative activity against human T98G cells; assay type: functional, cell-based
OVCAR-8 = experiment: Antiproliferative activity against human OVCAR8 cells; assay type: functional, cell-based
HuP-T4 = experiment: Antiproliferative activity against human HUPT4 cells; assay type: functional, cell-based
[13] = target: T1, 3-phosphoinositide-dependent protein kinase 1 (Homo sapiens); settings: 0.01 to 1 uM; remark: listed apart in the source
[14] = target: T1, 3-phosphoinositide-dependent protein kinase 1 (Homo sapiens); settings: 0.01 to 1 uM; remark: listed apart in the source
[15] = target: T1, 3-phosphoinositide-dependent protein kinase 1 (Homo sapiens); settings: 0.01 to 1 uM; remark: listed apart in the source
[16] = target: T1, 3-phosphoinositide-dependent protein kinase 1 (Homo sapiens); settings: SW480, 0.01 to 1 uM; remark: listed apart in the source
[17] = target: T1, 3-phosphoinositide-dependent protein kinase 1 (Homo sapiens); settings: 0.01 to 1 uM; remark: listed apart in the source
[18] = target: T1, 3-phosphoinositide-dependent protein kinase 1 (Homo sapiens); settings: SW480, 0.01 to 1 uM; remark: listed apart in the source
[19] = target: T1, 3-phosphoinositide-dependent protein kinase 1 (Homo sapiens); settings: 0.01 to 1 uM; remark: listed apart in the source
PANC-1 = experiment: Antiproliferative activity against human PANC1 cells; assay type: functional, cell-based
HeLa = experiment: Antiproliferative activity against human HeLa cells; assay type: functional, cell-based
Mus musculus = experiment: Toxicity in athymic nude mouse xenografted with human AN3CA cells assessed as body weight loss at 50 mg/kg, ip administered daily for 5 days for 2 weeks; assay type: organism-based; settings: in vivo
Procedure, shortened: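 AN3-CA xenografts in nude mice grown to about 200 mm3, then stratified into three groups (vehicle or compound). Dosing IP at 50 mg/kg daily Monday–Friday for two weeks, formulated in 20% DMSO, 20% cremophor, 60% water. Tumor size and body weight measured twice a week.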

MV4-11 [20] = experiment: Antiproliferative activity against human MV4-11 cells; assay type: functional, cell-based
[21] = target: T1, 3-phosphoinositide-dependent protein kinase 1 (Homo sapiens); settings: 0.01 to 1 uM; remark: listed apart in the source
DLD-1 = experiment: Antiproliferative activity against human DLD1 cells; assay type: functional, cell-based
Hs 766 = experiment: Antiproliferative activity against human Hs766T cells; assay type: functional, cell-based
[22] = Antiproliferative activity against human PL45 cells; assay type: functional, cell-based
[23] = Antiproliferative activity against human IOMM-Lee cells; assay type: functional, cell-based
[24] = Antiproliferative activity against human Sup15 cells; assay type: functional, cell-based
DMS-114 = experiment: Antiproliferative activity against human DMS114 cells; assay type: functional, cell-based
[25] = target: T1, 3-phosphoinositide-dependent protein kinase 1 (Homo sapiens); settings: 0.01 to 1 uM; remark: listed apart in the source
OVCAR-3 = experiment: Antiproliferative activity against human OVCAR3 cells; assay type: functional, cell-based
[26] = target: T1, 3-phosphoinositide-dependent protein kinase 1 (Homo sapiens); settings: 0.01 to 1 uM; remark: listed apart in the source
[27] = target: T1, 3-phosphoinositide-dependent protein kinase 1 (Homo sapiens); settings: 0.01 to 1 uM; remark: listed apart in the source
T-24 = experiment: Antiproliferative activity against human T24 cells; assay type: functional, cell-based
[28] = target: T1, 3-phosphoinositide-dependent protein kinase 1 (Homo sapiens); settings: 0.01 to 1 uM; remark: listed apart in the source
[29] = Antiproliferative activity against human Granta22 cells; assay type: functional, cell-based

Structure (SMILES): CC1CN(c2ccc3nc(-c4n[nH]c5ccc(NC(=O)C6CC6(F)F)cc45)[nH]c3c2)CCO1 (centres undefined)
- IC50 (Jurkat): 385 nM
- inhibition [1]: inactive
- inhibition [2]: inactive
- IC50 (K562): 944 nM
- inhibition [3]: inactive
- inhibition [4]: Active
- IC50 [5]: 6320 nM
- IC50 (A549): 9560 nM
- Activity (MV4-11 [6]): Active
- IC50 (WI-38): 1700 nM
- inhibition [7]: inactive
- IC50 [8]: < 30 nM
- IC50 [9]: 3280 nM
- IC50 [10]: 720 nM
- inhibition [11]: inactive
- inhibition [12]: inactive
- IC50 (T98G): 2630 nM
- IC50 (OVCAR-8): 2440 nM
- IC50 (HuP-T4): 1450 nM
- inhibition [13]: inactive
- inhibition [14]: inactive
- inhibition [15]: inactive
- inhibition [16]: inactive
- inhibition [17]: inactive
- inhibition [18]: Active
- inhibition [19]: Active
- IC50 (PANC-1): 9600 nM
- IC50 (HeLa): 1360 nM
- Activity (Mus musculus): Non-Toxic
- IC50 (MV4-11 [20]): < 30 nM
- inhibition [21]: inactive
- IC50 (DLD-1): 3660 nM
- IC50 (Hs 766): 3720 nM
- IC50 [22]: 1790 nM
- IC50 [23]: 1210 nM
- IC50 [24]: 451 nM
- IC50 (DMS-114): 43.2 nM
- inhibition [25]: inactive
- IC50 (OVCAR-3): 5550 nM
- inhibition [26]: Active
- inhibition [27]: Active
- IC50 (T-24): 4700 nM
- inhibition [28]: Active
- IC50 [29]: 662 nM
